Columns and labels:
[1] = Cmax in dog at 1.7 mg/kg, po by LC-MS/MS analysis; assay type: ADME, organism-based, Canis lupus familiaris; set-up: dose 1.7 mg/kg, route oral; settings: in vivo
Procedure, shortened: (§1)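 Dogs given a 1.7 mg/kg oral dose as a solution in 30% HPBCD/70% water/KOH at pH = 10; plasma parameters derived from this oral dosing, with the iv dose at 0.5 mg/kg in the same vehicle.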

Mus musculus [2] = assay: Antipruritic activity in histamine-induced scratching C57BL/6 mouse model assessed as reduction in scratching bouts administered orally 120 mins prior to histamine challenge measured after 30 mins relative to vehicle-treated control; assay type: functional
Procedure, shortened: (§2)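 Male C57BL/6 mice dosed orally 120 min before intradermal histamine. Scratching bouts counted over 30 min and compared with vehicle by one-way ANOVA with Dunnett's test. Total and unbound plasma levels taken 30 min after histamine.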

[3] = Unbound clearance in rat at 0.5 mg/kg, iv by LC-MS/MS analysis; assay type: ADME, organism-based; settings: in vivo
Procedure, shortened: (§3)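 Male rats, n = 2 per group, dosed intravenously at 0.5 mg/kg as a solution in 100% DMSO. Unbound clearance is derived from total clearance.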

[4] = target: T1, Sodium channel protein type 9 subunit alpha (Homo sapiens, UniProt Q15858); assay: Inhibition of human Nav1.7 expressed in HEK293 cells assessed as inhibition of sodium current at holding potential of -125 mV measured for 3 to 5 mins by whole cell voltage clamp method; assay type: cell-based
T1 sequence (Q15858 whole entry): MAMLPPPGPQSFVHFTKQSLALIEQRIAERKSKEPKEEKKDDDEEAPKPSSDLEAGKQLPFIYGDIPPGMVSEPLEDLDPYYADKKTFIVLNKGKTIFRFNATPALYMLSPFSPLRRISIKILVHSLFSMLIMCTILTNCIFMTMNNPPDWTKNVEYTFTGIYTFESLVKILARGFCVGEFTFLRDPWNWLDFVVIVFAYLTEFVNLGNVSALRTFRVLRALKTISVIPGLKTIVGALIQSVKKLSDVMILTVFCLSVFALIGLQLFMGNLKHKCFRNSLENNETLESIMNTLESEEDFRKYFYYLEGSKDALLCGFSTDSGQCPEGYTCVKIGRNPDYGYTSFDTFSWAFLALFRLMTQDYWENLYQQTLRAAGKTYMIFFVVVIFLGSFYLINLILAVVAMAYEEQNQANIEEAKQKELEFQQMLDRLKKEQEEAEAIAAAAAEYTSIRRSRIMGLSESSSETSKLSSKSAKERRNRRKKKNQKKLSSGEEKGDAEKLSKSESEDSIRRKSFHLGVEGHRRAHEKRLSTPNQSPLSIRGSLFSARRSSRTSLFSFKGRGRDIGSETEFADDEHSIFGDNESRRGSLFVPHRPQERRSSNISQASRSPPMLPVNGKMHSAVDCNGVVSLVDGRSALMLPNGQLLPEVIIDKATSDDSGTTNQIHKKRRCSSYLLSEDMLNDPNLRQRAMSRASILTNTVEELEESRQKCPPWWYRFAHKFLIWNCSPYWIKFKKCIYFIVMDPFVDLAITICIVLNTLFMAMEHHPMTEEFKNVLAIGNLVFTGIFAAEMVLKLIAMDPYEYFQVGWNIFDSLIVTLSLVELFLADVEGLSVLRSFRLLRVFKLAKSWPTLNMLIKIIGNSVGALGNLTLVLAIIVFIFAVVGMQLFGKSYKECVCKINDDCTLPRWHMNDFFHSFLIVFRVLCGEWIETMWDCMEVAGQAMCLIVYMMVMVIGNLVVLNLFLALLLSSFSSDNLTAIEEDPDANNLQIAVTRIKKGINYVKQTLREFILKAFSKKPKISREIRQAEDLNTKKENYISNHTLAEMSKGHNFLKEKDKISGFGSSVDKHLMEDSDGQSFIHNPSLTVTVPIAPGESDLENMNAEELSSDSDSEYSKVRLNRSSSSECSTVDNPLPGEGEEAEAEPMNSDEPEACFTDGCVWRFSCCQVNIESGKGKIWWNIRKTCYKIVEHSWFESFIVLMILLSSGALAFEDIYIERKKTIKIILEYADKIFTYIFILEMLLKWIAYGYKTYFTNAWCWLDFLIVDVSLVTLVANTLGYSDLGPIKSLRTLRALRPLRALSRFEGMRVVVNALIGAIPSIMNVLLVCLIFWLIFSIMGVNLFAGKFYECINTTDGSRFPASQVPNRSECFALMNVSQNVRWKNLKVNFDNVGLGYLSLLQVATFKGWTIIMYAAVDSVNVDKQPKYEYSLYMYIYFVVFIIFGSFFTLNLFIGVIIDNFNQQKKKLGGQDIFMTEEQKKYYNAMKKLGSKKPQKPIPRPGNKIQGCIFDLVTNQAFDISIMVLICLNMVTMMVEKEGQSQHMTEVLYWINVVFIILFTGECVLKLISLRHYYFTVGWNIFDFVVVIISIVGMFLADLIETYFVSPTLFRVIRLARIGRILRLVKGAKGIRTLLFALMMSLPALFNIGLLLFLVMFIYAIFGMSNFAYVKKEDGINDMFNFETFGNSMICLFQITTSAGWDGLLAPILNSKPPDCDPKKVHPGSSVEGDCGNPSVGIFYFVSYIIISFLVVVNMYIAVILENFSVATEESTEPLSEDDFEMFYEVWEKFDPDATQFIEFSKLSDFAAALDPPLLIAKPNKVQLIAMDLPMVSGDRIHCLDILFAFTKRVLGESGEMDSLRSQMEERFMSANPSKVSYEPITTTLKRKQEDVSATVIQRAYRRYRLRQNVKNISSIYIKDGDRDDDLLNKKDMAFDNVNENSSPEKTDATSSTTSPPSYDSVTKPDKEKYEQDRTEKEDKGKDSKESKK

[5] = target: Sodium channel protein type 3 subunit alpha (Homo sapiens, UniProt Q9NY46); assay: Inhibition of 20% inactivated human Nav1.3 expressed in CHO cells assessed as inhibition of peak inward current by whole cell patch clamp method; assay type: cell-based
[6] = Unbound clearance in dog at 0.5 mg/kg, iv by LC-MS/MS analysis; assay type: ADME, organism-based, Canis lupus familiaris; settings: in vivo
Procedure, shortened: (§4)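 Dogs dosed intravenously at 0.5 mg/kg in 30% HPBCD/70% water, brought to pH 10 with KOH.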

[7] = target: Sodium channel protein type 4 subunit alpha (Homo sapiens, UniProt P35499); assay: Inhibition of 20% inactivated human Nav1.4 expressed in HEK293 cells assessed as inhibition of peak inward current by whole cell patch clamp method; assay type: cell-based
[8] = Total plasma concentration in histamine induced C57BL/6 mouse model of scratching at 60 mg/kg, po pretreated for 120 mins followed by histamine-challenge measured after 30 mins; assay type: ADME, organism-based; procedure, shortened: as §2
[9] = Drug uptake in plasma of po dosed histamine induced C57BL/6 mouse model of scratching pretreated for 120 mins followed by histamine-challenge measured after 30 mins; assay type: ADME, organism-based; settings: in vivo, 0.5 h; procedure, shortened: as §2
[10] = Cmax in rat at 10 mg/kg, po by LC-MS/MS analysis; assay type: ADME, organism-based; set-up: dose 10 mg/kg, route oral; settings: in vivo
Procedure, shortened: (§5)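 Rats dosed orally at 10 mg/kg as a solution in 30% HPBCD/70% water, brought to pH 10 with KOH.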

[11] = Volume of distribution at steady state in rat at 0.5 mg/kg, iv by LC-MS/MS analysis; assay type: ADME, organism-based; settings: in vivo, read-out: Vdss; procedure, shortened: as §3
[12] = Tmax in rat at 10 mg/kg, po by LC-MS/MS analysis; assay type: ADME, organism-based; settings: in vivo; procedure, shortened: as §5
[13] = Inhibition of 20% inactivated cynomolgus monkey Nav1.7 expressed in HEK293T cells assessed as inhibition of sodium current measured for 3 to 5 mins by whole cell voltage clamp method; assay type: cell-based; settings: Macaca fascicularis, HEK-293T
Procedure, shortened: (§6)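 Electrophysiological block was measured with cells depolarized to a voltage that gave 20% channel inactivation, as opposed to a fully non-inactivated (closed) holding condition.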

[14] = target: Sodium channel protein type 8 subunit alpha (Homo sapiens, UniProt Q9UQD0); assay: Inhibition of 20% inactivated human Nav1.6 expressed in HEK293 cells assessed as inhibition of peak inward current by whole cell patch clamp method; assay type: cell-based
[15] = Dissociation constant, pKa of the compound at pH 1.7 to 11.2 by capillary electrophoresis method; assay type: physicochemical
Procedure, shortened: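 pKa values calculated from capillary electrophoresis data collected over pH 1.7 to 11.2.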

[16] = Fraction unbound in rat plasma at 5 uM measured after 45 mins by LC-MS/MS analysis; assay type: ADME, cell-free
[17] = Oral bioavailability in dog at 1.7 mg/kg by LC-MS/MS analysis; assay type: ADME, organism-based, Canis lupus familiaris; settings: in vivo; procedure, shortened: as §1
[18] = target: Sodium channel protein type 9 subunit alpha (Rattus norvegicus, UniProt O08562); assay: Inhibition of 20% inactivated rat Nav1.7 expressed in HEK293T cells assessed as inhibition of sodium current measured for 3 to 5 mins by whole cell voltage clamp method; assay type: cell-based, HEK-293T
Sodium channel protein type 9 subunit alpha (Rattus norvegicus, UniProt O08562), sequence (O08562 whole entry): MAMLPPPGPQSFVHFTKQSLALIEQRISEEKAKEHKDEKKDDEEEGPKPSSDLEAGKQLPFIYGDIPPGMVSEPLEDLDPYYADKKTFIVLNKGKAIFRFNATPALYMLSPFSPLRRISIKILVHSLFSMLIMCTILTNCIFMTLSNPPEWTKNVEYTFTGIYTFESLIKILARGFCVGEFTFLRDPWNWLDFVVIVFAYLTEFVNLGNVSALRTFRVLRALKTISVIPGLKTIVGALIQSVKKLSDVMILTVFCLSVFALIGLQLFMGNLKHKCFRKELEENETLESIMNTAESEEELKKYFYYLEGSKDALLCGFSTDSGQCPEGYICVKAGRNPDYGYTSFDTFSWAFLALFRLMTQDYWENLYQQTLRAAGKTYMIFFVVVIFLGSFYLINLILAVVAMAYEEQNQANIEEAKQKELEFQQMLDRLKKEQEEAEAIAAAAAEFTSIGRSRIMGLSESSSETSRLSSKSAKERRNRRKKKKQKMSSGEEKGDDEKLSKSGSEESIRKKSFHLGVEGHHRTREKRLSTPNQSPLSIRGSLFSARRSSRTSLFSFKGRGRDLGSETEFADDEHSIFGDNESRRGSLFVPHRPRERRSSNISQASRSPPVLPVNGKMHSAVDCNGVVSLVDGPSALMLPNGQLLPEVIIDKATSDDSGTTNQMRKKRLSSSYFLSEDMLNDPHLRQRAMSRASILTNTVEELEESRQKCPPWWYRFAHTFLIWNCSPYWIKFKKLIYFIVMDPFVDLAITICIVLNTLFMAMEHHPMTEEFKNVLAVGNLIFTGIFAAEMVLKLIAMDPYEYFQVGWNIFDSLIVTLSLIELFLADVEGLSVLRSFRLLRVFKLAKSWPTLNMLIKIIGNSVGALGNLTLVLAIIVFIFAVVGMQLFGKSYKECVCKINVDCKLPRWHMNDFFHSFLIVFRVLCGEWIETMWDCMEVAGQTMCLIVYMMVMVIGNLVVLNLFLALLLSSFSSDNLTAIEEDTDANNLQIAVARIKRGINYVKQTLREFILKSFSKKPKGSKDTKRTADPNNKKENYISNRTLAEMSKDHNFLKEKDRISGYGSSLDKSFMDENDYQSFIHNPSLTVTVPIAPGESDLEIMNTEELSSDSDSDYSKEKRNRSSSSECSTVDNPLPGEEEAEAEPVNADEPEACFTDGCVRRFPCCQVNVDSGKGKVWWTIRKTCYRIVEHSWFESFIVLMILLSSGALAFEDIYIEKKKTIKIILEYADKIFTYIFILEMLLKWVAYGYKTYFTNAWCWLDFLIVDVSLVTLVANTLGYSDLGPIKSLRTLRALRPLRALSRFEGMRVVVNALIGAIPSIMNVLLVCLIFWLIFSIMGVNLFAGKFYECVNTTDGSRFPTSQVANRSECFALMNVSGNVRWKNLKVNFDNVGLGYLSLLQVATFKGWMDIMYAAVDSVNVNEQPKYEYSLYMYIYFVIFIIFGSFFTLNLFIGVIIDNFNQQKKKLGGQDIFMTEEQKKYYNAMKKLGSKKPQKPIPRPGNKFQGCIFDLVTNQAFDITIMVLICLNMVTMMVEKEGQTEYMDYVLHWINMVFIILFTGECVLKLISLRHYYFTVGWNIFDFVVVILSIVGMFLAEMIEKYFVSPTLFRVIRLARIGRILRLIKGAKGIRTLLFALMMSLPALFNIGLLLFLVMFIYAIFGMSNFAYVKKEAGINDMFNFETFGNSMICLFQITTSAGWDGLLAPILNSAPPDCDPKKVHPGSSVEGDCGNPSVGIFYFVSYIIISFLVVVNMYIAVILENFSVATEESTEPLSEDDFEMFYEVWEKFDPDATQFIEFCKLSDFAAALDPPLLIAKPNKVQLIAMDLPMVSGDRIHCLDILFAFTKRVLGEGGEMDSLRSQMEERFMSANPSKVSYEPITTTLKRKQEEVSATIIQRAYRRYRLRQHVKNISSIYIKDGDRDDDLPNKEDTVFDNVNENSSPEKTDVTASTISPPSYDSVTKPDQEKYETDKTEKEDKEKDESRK

[19] = Total plasma concentration in histamine induced C57BL/6 mouse model of scratching at 5 mg/kg, po pretreated for 120 mins followed by histamine-challenge measured after 30 mins; assay type: ADME, organism-based; procedure, shortened: as §2
[20] = Clearance in dog at 0.5 mg/kg, iv by LC-MS/MS analysis; assay type: ADME, organism-based, Canis lupus familiaris; settings: in vivo
[21] = Unbound plasma concentration in histamine induced C57BL/6 mouse model of scratching at 60 mg/kg, po pretreated for 120 mins followed by histamine-challenge measured after 30 mins; assay type: ADME, organism-based; settings: in vivo, 0.5 h; procedure, shortened: as §2
[22] = Ratio of drug level in brain to plasma in C57BL/6 mouse; assay type: ADME; settings: read-out: BPR
[23] = Drug excretion in bile duct cannulated Sprague-Dawley rat bile assessed as parent compound at 1 mg/kg, iv administered through catheter measured up to 24 hrs by LC-MS/MS analysis; assay type: ADME, organism-based; settings: read-out: Drug excretion
[24] = target: Voltage-gated inwardly rectifying potassium channel KCNH2 (Homo sapiens, UniProt Q12809); assay: Displacement of [3H]dofetilide from human ERG expressed in HEK293 cell membranes measured after 90 mins by TopCount scintillation counting method
Voltage-gated inwardly rectifying potassium channel KCNH2, sequence (Q12809 whole entry): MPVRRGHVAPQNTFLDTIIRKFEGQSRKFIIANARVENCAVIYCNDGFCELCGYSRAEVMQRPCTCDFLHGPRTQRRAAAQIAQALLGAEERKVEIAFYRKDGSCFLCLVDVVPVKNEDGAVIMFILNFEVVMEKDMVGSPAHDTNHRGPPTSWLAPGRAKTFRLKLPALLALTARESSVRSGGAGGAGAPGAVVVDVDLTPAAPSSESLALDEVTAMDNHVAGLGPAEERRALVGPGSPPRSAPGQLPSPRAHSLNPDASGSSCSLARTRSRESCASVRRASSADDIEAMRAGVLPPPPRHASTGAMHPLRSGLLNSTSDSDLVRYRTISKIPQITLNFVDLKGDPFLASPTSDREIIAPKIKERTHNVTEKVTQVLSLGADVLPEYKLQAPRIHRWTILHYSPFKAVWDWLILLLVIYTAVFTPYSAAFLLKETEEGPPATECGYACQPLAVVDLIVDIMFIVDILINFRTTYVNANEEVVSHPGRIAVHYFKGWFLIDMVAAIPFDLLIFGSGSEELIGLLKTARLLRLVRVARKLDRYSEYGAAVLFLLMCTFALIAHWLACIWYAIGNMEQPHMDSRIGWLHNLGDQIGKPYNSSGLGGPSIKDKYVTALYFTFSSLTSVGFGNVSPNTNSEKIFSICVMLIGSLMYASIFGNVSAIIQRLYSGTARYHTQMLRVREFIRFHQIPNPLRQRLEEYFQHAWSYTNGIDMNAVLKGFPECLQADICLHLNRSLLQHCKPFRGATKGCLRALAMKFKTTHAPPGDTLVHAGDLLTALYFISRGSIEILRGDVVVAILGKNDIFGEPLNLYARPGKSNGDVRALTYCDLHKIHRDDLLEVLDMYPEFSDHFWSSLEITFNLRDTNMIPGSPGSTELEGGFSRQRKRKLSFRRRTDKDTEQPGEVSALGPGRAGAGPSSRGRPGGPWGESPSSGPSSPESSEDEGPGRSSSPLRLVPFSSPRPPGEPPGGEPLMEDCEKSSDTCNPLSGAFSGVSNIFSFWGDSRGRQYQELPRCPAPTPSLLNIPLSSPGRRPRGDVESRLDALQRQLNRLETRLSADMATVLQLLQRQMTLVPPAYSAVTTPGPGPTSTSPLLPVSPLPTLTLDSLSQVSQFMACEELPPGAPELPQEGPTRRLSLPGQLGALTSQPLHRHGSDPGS

[25] = target: T1, Sodium channel protein type 9 subunit alpha; assay: Inhibition of 20% inactivated human Nav1.7 expressed in HEK293 cells assessed as inhibition of peak inward current by whole cell patch clamp method; assay type: cell-based; procedure, shortened: as §6
[26] = Half life in dog at 0.5 mg/kg, iv by LC-MS/MS analysis; assay type: ADME, organism-based, Canis lupus familiaris; settings: in vivo; procedure, shortened: as §4
[27] = Unbound plasma concentration in histamine induced C57BL/6 mouse model of scratching at 5 mg/kg, po pretreated for 120 mins followed by histamine-challenge measured after 30 mins; assay type: ADME, organism-based; settings: in vivo, 0.5 h; procedure, shortened: as §2
[28] = target: T1, Sodium channel protein type 9 subunit alpha; assay: Inhibition of human Nav1.7 in closed state expressed in HEK293 cells assessed as inhibition of sodium current at holding potential of -140 mV measured for 3 to 5 mins by whole cell voltage clamp method; assay type: cell-based
Procedure, shortened: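 Closed-state (fully non-inactivated) protocol: inhibition was measured with cells held at −140 mV, for comparison with protocols using inactivating depolarizations.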

Mus musculus [29] = assay: Toxicity in C57BL/6 mouse assessed as reduction in locomotor activity at 5 to 60 mg/kg, po measured after 4 hrs by open field movement assay; assay type: organism-based; settings: in vivo
[30] = Tmax in dog at 1.7 mg/kg, po by LC-MS/MS analysis; assay type: ADME, organism-based, Canis lupus familiaris; settings: in vivo; procedure, shortened: as §1
[31] = target: Sodium channel protein type 9 subunit alpha (Mus musculus, UniProt Q62205); assay: Inhibition of 20% inactivated Nav1.7 in C57BL/6 mouse DRG neurons assessed as inhibition of sodium currents in presence of TTX by whole cell patch clamp assay
Procedure, shortened: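 Electrophysiology of TTX-sensitive sodium channels recorded from the cell bodies of sensory neurons freshly dissociated from mouse dorsal root ganglia.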

[32] = Half life in rat at 0.5 mg/kg, iv by LC-MS/MS analysis; assay type: ADME, organism-based; settings: in vivo; procedure, shortened: as §3
[33] = target: Sodium channel protein type 5 subunit alpha (Homo sapiens, UniProt Q14524); assay: Inhibition of human Nav1.5 expressed in HEK293 cells assessed as inhibition of sodium current at holding potential of -125 mV measured for 3 to 5 mins by whole cell voltage clamp method; assay type: cell-based

Structure (SMILES): COc1cc(C(F)(F)F)ccc1-c1ncnc2cc(S(=O)(=O)Nc3nccs3)ccc12
- Cmax [1]: 8 µM
- Activity (Mus musculus [2]): Dose-dependent effect
- CL free [3]: 567 mL/min/kg
- IC50 [4]: 0.16 µM
- IC50 [5]: 21 µM
- CL free [6]: 17 mL/min/kg
- IC50 [7]: 17 µM
- concentration at 0.5 h [8]: 150 µM
- Drug uptake [9]: Dose-dependent effect
- Cmax [10]: 3.4 µM
- Vd [11]: 1.5 L
- Tmax [12]: 1.7 h
- IC50 [13]: 0.16 µM
- IC50 [14]: 3.7 µM
- pKa [15]: 6.5
- fraction unbound at 0.75 h, 5 µM [16]: 0.016
- bioavailability [17]: 53%
- IC50 [18]: 3.5 µM
- concentration at 0.5 h [19]: 3.1 µM
- clearance [20]: 0.217 mL/min/kg
- Cp(f) [21]: 5.1 µM
- Kp [22]: 0.008
- dose excreted at 24 h [23]: 4.7%
- Ki [24]: > 30 µM
- IC50 [25]: 0.14 µM
- half-life [26]: 18 h
- Cp(f) [27]: 0.11 µM
- IC50 [28]: 7.2 µM
- Activity (Mus musculus [29]): Non-Toxic
- Tmax [30]: 2.3 h
- IC50 [31]: 0.13 µM
- half-life [32]: 1.9 h
- IC50 [33]: > 30 µM

From ChEMBL document CHEMBL3864175, “Sulfonamides as Selective NaV1.7 Inhibitors: Optimizing Potency and Pharmacokinetics to Enable in Vivo Target Engagement” (ACS Med Chem Lett, 2016)
